Assay results pooled from the literature.
Read-out: cell growth or viability

SMILES | cell line | technique | concentration | time | endpoint | value
Cc1cc(=O)oc2ccc(-c3cc(-c4ccc(Cl)cc4)nc(N)n3)c(O)c12 | KB | MTT | 32 µg/mL | 72 h | inhibition | 54%
Cn1nnc2c(C(N)=O)ncn2c1=O | SNU1 | – | – | – | EC50 | 243 µM
COC(=O)COc1ccc(NC(=O)C2(c3ccc(Cl)cc3)CC2)cc1Br | U-937 | ATP luminescence | – | 72 h | GI50 | 1.6 µM
C=CC(=O)N1CCC[C@@H](n2nc(-c3ccc(Oc4ccccc4)cc3)c3c(N)ncnc32)C1 | U-937 | ATP luminescence | – | 72 h | GI50 | 6.4 µM
COC(=O)COc1ccc(NC(=O)C2(c3ccc(F)cc3)CC2)cc1 | U-937 | ATP luminescence | – | 72 h | GI50 | 5.9 µM
Cc1cc(=O)oc2ccc(-c3cc(-c4cccc(Cl)c4)nc(N)n3)c(O)c12 | KB | MTT | 2 µg/mL | 72 h | inhibition | 0%
COC(=O)COc1ccc(NC(=O)C2(c3ccc(Cl)cc3)CC2)c(C)c1 | U-937 | ATP luminescence | – | 72 h | GI50 | 6 µM
C=CC(=O)N1CCC[C@@H](n2nc(-c3ccc(Oc4ccccc4)cc3)c3c(N)ncnc32)C1 | MINO | ATP luminescence | – | 72 h | GI50 | 6.31 µM
C=CC(=O)N1CCN(c2cc(-c3noc([C@@]4(C)CCCc5sc(N)c(C#N)c54)n3)nc(N3CCN(C)C[C@@H]3C)c2)CC1 | LS-513 | – | – | 5 days | EC50 | 4.7 µM
Cc1cc(=O)oc2ccc(-c3cc(-c4ccccc4)nc(N)n3)c(O)c12 | KB | MTT | 8 µg/mL | 72 h | inhibition | 0%
COC(=O)COc1ccc(NC(=O)C2(c3cccc(Br)c3)CC2)c(C)c1 | U-937 | ATP luminescence | – | 72 h | GI50 | 3.2 µM
Cc1cc(=O)oc2ccc(-c3cc(-c4ccc(Br)cc4)nc(N)n3)c(O)c12 | KB | MTT | 2 µg/mL | 72 h | inhibition | 0%
CC(C)C[C@H](NC(=O)[C@H](Cc1ccccc1)NC(=O)c1cnccn1)B(O)O | SNU1 | ATP luminescence | – | – | IC50 | 0.014 µM
